Assay [1] has as its system Salmonella enterica subsp. enterica serovar Abony. Description: Antibacterial activity against Salmonella abony NCTC 6017 assessed as growth inhibition at 100 ug/ml after 8 to 24 hrs by agar well diffusion method. Type of assay: functional. The settings on record: read-out: DIZ. Summed up:
(§1)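 Agar well diffusion on nutrient agar (peptone, yeast extract, NaCl, 2% agar, pH 7). Suspensions were set to 0.5 McFarland in sterile water, final inoculum 5x10^7 CFU/mL. Plates were swabbed and left 15 min, then ~4 mm wells received 100 µL compound in DMSO, with DMSO as control. Plates stood 2 h at room temperature, then 24 h at 37 °C. Inhibition zone diameter was measured.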
On the technique in general: A growth-free zone around the sample is the usual read-out of agar diffusion tests.

Assay [2] relates to Staphylococcus epidermidis. Kind of assay: Antibacterial activity against Staphylococcus epidermidis ATCC 12228 assessed as growth inhibition at 25 ug/ml after 8 to 24 hrs by agar well diffusion method. Type of assay: functional. Summed up:
as §1

Assay [3] deals with Staphylococcus epidermidis. Description: Antibacterial activity against Staphylococcus epidermidis ATCC 12228 assessed as growth inhibition at 100 ug/ml after 8 to 24 hrs by agar well diffusion method. Type of assay: functional. As to conditions: for zone of inhibition at 100 µg/mL: read-out: DIZ. The gist of the method:
as §1

Assay [4] deals with Escherichia coli. Kind of assay: Antibacterial activity against Escherichia coli ATCC 8739 after 24 to 48 hrs. Format: functional. The gist of the method: (§2)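 Broth MIC in nutrient broth, pH 7.0. Inoculum came from a 16 h culture set to 0.5 McFarland, then diluted 10-fold to 1.2x10^7 CFU/mL. Compounds went from a 4 mg/mL DMSO stock to final 250 to 0.03 µg/mL. Controls were inoculum without compound and compound without inoculum. Incubation was 24-48 h at 37 °C. Then 5 µL was spotted onto agar for 24 h at 37 °C. MIC is the lowest concentration with no visible growth.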

Assay [5] deals with Staphylococcus aureus. Kind of assay: Antibacterial activity against Staphylococcus aureus ATCC 6538P after 24 to 48 hrs. Type of assay: functional. The gist of the method: as §2
The subject of assay [6] is Salmonella enterica subsp. enterica serovar Abony. Description: Antibacterial activity against Salmonella abony NCTC 6017 after 24 to 48 hrs. Format: functional. The gist of the method: as §2
Assay [7] has as its system Staphylococcus epidermidis. Kind of assay: Antibacterial activity against Staphylococcus epidermidis ATCC 12228 after 24 to 48 hrs. Type of assay: functional. Summed up: as §2
For assay [8], the system named is Escherichia coli. Kind of assay: Antibacterial activity against Escherichia coli ATCC 8739 assessed as growth inhibition at 25 to 100 ug/ml at 12 hrs by agar well diffusion method. Type of assay: functional, organism-based.
In assay [9] the test system is Staphylococcus aureus. Kind of assay: Antibacterial activity against Staphylococcus aureus ATCC 6538P assessed as growth inhibition at 25 to 100 ug/ml at 12 hrs by agar well diffusion method. Format: functional, organism-based.
Assay [10] relates to Salmonella enterica subsp. enterica serovar Abony. Kind of assay: Antibacterial activity against Salmonella abony NCTC 6017 assessed as growth inhibition at 25 to 100 ug/ml at 12 hrs by agar well diffusion method. Type of assay: functional, organism-based.
Assay [11] relates to Staphylococcus epidermidis. Kind of assay: Antibacterial activity against Staphylococcus epidermidis ATCC 12228 assessed as growth inhibition at 25 to 100 ug/ml at 12 hrs by agar well diffusion method. Format: functional, organism-based.
Assay [12] has as its system Escherichia coli. Kind of assay: Antibacterial activity against Escherichia coli ATCC 8739 assessed as growth inhibition at 25 ug/ml after 8 to 24 hrs by agar well diffusion method. Type of assay: functional. As to conditions: read-out: DIZ. The gist of the method: as §1
Assay [13] relates to Escherichia coli. Description: Antibacterial activity against Escherichia coli ATCC 8739 assessed as growth inhibition at 100 ug/ml after 8 to 24 hrs by agar well diffusion method. Type of assay: functional. As to conditions: read-out: DIZ. The gist of the method: as §1
In assay [14] the test system is Staphylococcus aureus. Description: Antibacterial activity against Staphylococcus aureus ATCC 6538P assessed as growth inhibition at 25 ug/ml after 8 to 24 hrs by agar well diffusion method. Type of assay: functional. As to conditions: read-out: DIZ. Summed up: as §1
Assay [15] relates to Staphylococcus aureus. Description: Antibacterial activity against Staphylococcus aureus ATCC 6538P assessed as growth inhibition at 100 ug/ml after 8 to 24 hrs by agar well diffusion method. Format: functional. As to conditions: read-out: DIZ. Summed up: as §1
Assay [16] relates to Salmonella enterica subsp. enterica serovar Abony. Kind of assay: Antibacterial activity against Salmonella abony NCTC 6017 assessed as growth inhibition at 25 ug/ml after 8 to 24 hrs by agar well diffusion method. Format: functional. The settings on record: read-out: DIZ. Summed up:
as §1

Values after ≈ are worked out from the molar mass of the structure shown. Active and inactive are the calls of the source. No cut-off for these calls is given here.

In general, MIC refers to the least concentration at which growth counts as inhibited. As for `CCOC(=O)C1(C)C(C)NC(=O)N(C)C1c1ccccc1` (stereo not given), the zone of inhibition at 100 µg/mL in [1] came to 10 mm; in assay [3], 14 mm; with Escherichia coli [13], 13 mm; with Staphylococcus aureus [15], 10 mm. In addition, the “diameter of the inhibition zone (DIZ)” value in assay [2] is “inactive”. Further, the MIC came out at 68 µg/mL (≈ 234 µM) against Escherichia coli [4], 125 µg/mL (≈ 430 µM) against Staphylococcus aureus [5], 125 µg/mL (≈ 430 µM) in assay [6] and 68 µg/mL (≈ 234 µM) in [7]. For the same compound, the result (with Escherichia coli [8]; with Staphylococcus aureus [9]; in assay [10]; in assay [11]) was inactive. For the same compound, the zone of inhibition at 25 µg/mL was determined as 12 mm with Escherichia coli [12], 10 mm with Staphylococcus aureus [14] and 9 mm in assay [16].

For `CCOC(=O)C1(C)C(C)NC(=O)N(C)C1c1ccc(Cl)cc1` (stereo not given), the zone of inhibition at 100 µg/mL turned out to be 10 mm in assay [1], 13 mm in [3], 14 mm in the assay with Escherichia coli [13] and 16 mm in the assay on Staphylococcus aureus [15]. Also, the “diameter of the inhibition zone (DIZ)” value in assay [2] is “inactive”. The MIC is 32 µg/mL (≈ 98.5 µM) against Escherichia coli [4], 68 µg/mL (≈ 209 µM) in the assay with Staphylococcus aureus [5], 125 µg/mL (≈ 385 µM) in [6] and 68 µg/mL (≈ 209 µM) in assay [7]. For the same compound, the result (with Escherichia coli [8]; with Staphylococcus aureus [9]; in assay [10]; in assay [11]) was inactive. Besides, the figures for the zone of inhibition at 25 µg/mL (with Escherichia coli [12]; with Staphylococcus aureus [14]; in assay [16]) were 10 mm, 12 mm and 9 mm, respectively.

For the compound `O=C(N[C@H](CO)[C@H](O)c1ccc([N+](=O)[O-])cc1)C(Cl)Cl` [CHLORAMPHENICOL], the zone of inhibition at 100 µg/mL came out at 32 mm in assay [1], 35 mm in assay [3], 24 mm with Escherichia coli [13] and 28 mm in the assay on Staphylococcus aureus [15]. Besides, the zone of inhibition at 25 µg/mL worked out at 14 mm in assay [2] (read-out: DIZ), 20 mm in the assay on Escherichia coli [12], 20 mm in the assay with Staphylococcus aureus [14] and 19 mm in [16]. Moreover, the MIC with Staphylococcus aureus [5] is 8 µg/mL (≈ 24.8 µM); in [6], 4 µg/mL (≈ 12.4 µM); in [7], 4 µg/mL (≈ 12.4 µM).

Turning to `CCOC(=O)C1(C)C(C)NC(=S)N(C)C1c1ccc(OC)cc1` (stereo not given), the zone of inhibition at 100 µg/mL in assay [1] amounted to 15 mm; in the assay on Escherichia coli [13] it was 22 mm; in the assay with Staphylococcus aureus [15], 16 mm. The “diameter of the inhibition zone (DIZ)” value in assay [2] and in [3] was “inactive” in each case. Further, the MIC is 16 µg/mL (≈ 47.6 µM) in the assay on Escherichia coli [4], 32 µg/mL (≈ 95.1 µM) with Staphylococcus aureus [5], 32 µg/mL (≈ 95.1 µM) in assay [6] and > 250 µg/mL in assay [7]. Also, the outcome (in the assay on Escherichia coli [8]; in the assay on Staphylococcus aureus [9]; in assay [10]; in assay [11]) was inactive. Also, the figures for the zone of inhibition at 25 µg/mL (in the assay with Escherichia coli [12]; with Staphylococcus aureus [14]; in assay [16]) were 15 mm, 12 mm and 16 mm, respectively.

As to `CCOC(=O)C1(C)C(C)NC(=S)N(C)C1c1ccc(O)cc1` (stereo not given), the values for the zone of inhibition at 100 µg/mL (in [1]; with Escherichia coli [13]; in the assay with Staphylococcus aureus [15]) were 20 mm, 20 mm and 15 mm, respectively. Besides, the “diameter of the inhibition zone (DIZ)” value in [2] and in assay [3] was “inactive” in each case. Also, the MIC with Escherichia coli [4] was 32 µg/mL (≈ 99.2 µM); in the assay on Staphylococcus aureus [5] it was 32 µg/mL (≈ 99.2 µM); in assay [6], 32 µg/mL (≈ 99.2 µM); in [7], > 250 µg/mL. The result (with Escherichia coli [8]; in the assay on Staphylococcus aureus [9]; in [10]; in assay [11]) was inactive. Besides, the zone of inhibition at 25 µg/mL in the assay with Escherichia coli [12] was 17 mm; in the assay on Staphylococcus aureus [14], 13 mm; in [16], 16 mm.

`CCOC(=O)C1(C)C(C)NC(=O)N(C)C1c1ccccc1[N+](=O)[O-]` (stereo not given): the zone of inhibition at 100 µg/mL worked out at 24 mm in assay [1], 18 mm in the assay on Escherichia coli [13] and 28 mm in the assay with Staphylococcus aureus [15]. Also, the “diameter of the inhibition zone (DIZ)” value in [2] and in assay [3] was “inactive” throughout. In addition, the MIC in the assay on Escherichia coli [4] is 32 µg/mL (≈ 95.4 µM); against Staphylococcus aureus [5], 8 µg/mL (≈ 23.9 µM); in assay [6] it was 16 µg/mL (≈ 47.7 µM); in [7], > 250 µg/mL. Further, the outcome (in the assay on Escherichia coli [8]; with Staphylococcus aureus [9]; in assay [10]; in assay [11]) was inactive. Also, the zone of inhibition at 25 µg/mL with Escherichia coli [12] came to 13 mm; in the assay with Staphylococcus aureus [14], 14 mm; in assay [16] it was 15 mm.

Consider `CCOC(=O)C1(C)C(C)NC(=S)N(C)C1c1ccc(Cl)cc1` (stereo not given), for which the zone of inhibition at 100 µg/mL in [1] is 28 mm; in the assay on Escherichia coli [13], 20 mm; with Staphylococcus aureus [15], 23 mm. Moreover, the “diameter of the inhibition zone (DIZ)” value in [2] and in [3] was “inactive” throughout. Further, the MIC is 16 µg/mL (≈ 46.9 µM) in the assay with Escherichia coli [4], 16 µg/mL (≈ 46.9 µM) against Staphylococcus aureus [5], 8 µg/mL (≈ 23.5 µM) in assay [6] and > 250 µg/mL in assay [7]. In addition, the outcome (with Escherichia coli [8]; in the assay on Staphylococcus aureus [9]; in [10]; in assay [11]) was inactive. Further, the values for the zone of inhibition at 25 µg/mL (with Escherichia coli [12]; in the assay on Staphylococcus aureus [14]; in assay [16]) were 20 mm, 18 mm and 18 mm, respectively.

Take `CCOC(=O)C1(C)C(C)NC(=O)N(C)C1c1ccc(N(C)C)cc1` (stereo not given): the zone of inhibition at 100 µg/mL in [1] is 22 mm; in the assay on Escherichia coli [13], 14 mm; with Staphylococcus aureus [15] it was 16 mm. Also, the “diameter of the inhibition zone (DIZ)” value in [2] and in assay [3] was “inactive” throughout. The MIC was 68 µg/mL (≈ 204 µM) in the assay on Escherichia coli [4], 32 µg/mL (≈ 96 µM) in the assay on Staphylococcus aureus [5], 16 µg/mL (≈ 48 µM) in [6] and > 250 µg/mL in [7]. Also, the outcome (in the assay on Escherichia coli [8]; in the assay with Staphylococcus aureus [9]; in assay [10]; in [11]) was inactive. The zone of inhibition at 25 µg/mL was found to be 10 mm with Escherichia coli [12], 12 mm with Staphylococcus aureus [14] and 10 mm in assay [16].

For `CN[C@@H]1[C@H](O[C@H]2[C@H](O[C@H]3[C@H](O)[C@@H](O)[C@H](N=C(N)N)[C@@H](O)[C@@H]3N=C(N)N)O[C@@H](C)[C@]2(O)C=O)O[C@@H](CO)[C@H](O)[C@H]1O` [STREPTOMYCIN], the zone of inhibition at 100 µg/mL stood at 18 mm in assay [1], 16 mm in the assay on Escherichia coli [13] and 16 mm in the assay on Staphylococcus aureus [15]. The “diameter of the inhibition zone (DIZ)” value in assay [2] and in assay [3] was “inactive” in each case. The MIC was 32 µg/mL (≈ 55 µM) against Escherichia coli [4], 32 µg/mL (≈ 55 µM) in the assay with Staphylococcus aureus [5], 32 µg/mL (≈ 55 µM) in assay [6] and > 250 µg/mL in assay [7]. Besides, the zone of inhibition at 25 µg/mL came out at 14 mm with Escherichia coli [12], 12 mm in the assay on Staphylococcus aureus [14] and 25 mm in assay [16].

Values taken from ChEMBL document CHEMBL3632620, “Synthesis, characterization, crystal structure determination and biological screening of novel N-1 and C5 alkyl substituted scaffolds of pyrimidine” (2015).
